The source of these data is ChEMBL document CHEMBL1821692, “Synthesis and evaluation of diarylthiazole derivatives that inhibit activation of sterol regulatory element-binding proteins” (J Med Chem, 2011).

Data set [1] is described as follows: Aqueous solubility of the compound at pH 3 after 24 hrs by LC-MS/MS analysis. Type of data set: physicochemical. The conditions noted are these: buffer, pH 3, 24 h. The gist of the method:
(§1)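 DMSO stock diluted to 250 μM in aqueous buffer at pH 3 or pH 7 and held 24 h. Solution filtered through a 0.22 μm membrane; compound in the filtrate quantified by LC-MS/MS.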

Data set [2] in a line: Aqueous solubility of the compound at pH 7 after 24 hrs by LC-MS/MS analysis. Type of data set: physicochemical. The conditions noted are these: buffer, pH 7, 24 h. The gist of the method: as §1
In data set [3] the test system is Hepatocyte. Kind of data set: Half life in mouse hepatocytes at 1 uM after 90 mins by LC-MS/MS analysis. In kind it is ADME, cell-based, Liver. The conditions noted are these: 1.5 h. The gist of the method:
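Compound at 1 μM incubated at 37 °C with shaking in Leibovitz L-15 medium with mouse hepatocytes (3×10^5 cells mL⁻¹), in duplicate. […] Medium-only incubations served as negative controls; 7-ethoxycoumarin and 7-hydroxycoumarin were positive controls for phase I/II activity.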

Data set [4] has as its system Hepatocyte. Description: Metabolic stability in mouse hepatocytes at 1 uM after 90 mins by LC-MS/MS analysis. The settings on record: 1.5 h. In kind it is ADME, cell-based. The procedure, abridged:
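Each compound at 1 μM incubated at 37 °C in Leibovitz L-15 medium with mouse hepatocytes (3×10^5 cells mL⁻¹), in duplicate with shaking. […] After centrifugation the supernatant went to LC-MS/MS. Controls were compound in medium alone, and 7-ethoxycoumarin/7-hydroxycoumarin for phase I/II activity.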

Data set [5] is described as follows: Apparent permeability at 10 uM after 4 hrs by PAMPA. In kind it is ADME. The gist of the method: (§2)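 Passive diffusion across 15% soy lecithin in n-dodecane artificial membrane on a filter plate. […] Sandwich incubated 4 h at 37 °C. Acceptor, donor and initial donor solutions quantified by LC-MS/MS; Papp and % membrane retention calculated.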
The nature of data set [6]: Apparent permeability assessed as membrane retention at 10 uM after 4 hrs by PAMPA. In kind it is ADME. The gist of the method:
as §2

Data set [7] addresses T1, Sterol regulatory element-binding protein 2 (Homo sapiens) (UniProt Q12772).
T1 sequence (whole entry): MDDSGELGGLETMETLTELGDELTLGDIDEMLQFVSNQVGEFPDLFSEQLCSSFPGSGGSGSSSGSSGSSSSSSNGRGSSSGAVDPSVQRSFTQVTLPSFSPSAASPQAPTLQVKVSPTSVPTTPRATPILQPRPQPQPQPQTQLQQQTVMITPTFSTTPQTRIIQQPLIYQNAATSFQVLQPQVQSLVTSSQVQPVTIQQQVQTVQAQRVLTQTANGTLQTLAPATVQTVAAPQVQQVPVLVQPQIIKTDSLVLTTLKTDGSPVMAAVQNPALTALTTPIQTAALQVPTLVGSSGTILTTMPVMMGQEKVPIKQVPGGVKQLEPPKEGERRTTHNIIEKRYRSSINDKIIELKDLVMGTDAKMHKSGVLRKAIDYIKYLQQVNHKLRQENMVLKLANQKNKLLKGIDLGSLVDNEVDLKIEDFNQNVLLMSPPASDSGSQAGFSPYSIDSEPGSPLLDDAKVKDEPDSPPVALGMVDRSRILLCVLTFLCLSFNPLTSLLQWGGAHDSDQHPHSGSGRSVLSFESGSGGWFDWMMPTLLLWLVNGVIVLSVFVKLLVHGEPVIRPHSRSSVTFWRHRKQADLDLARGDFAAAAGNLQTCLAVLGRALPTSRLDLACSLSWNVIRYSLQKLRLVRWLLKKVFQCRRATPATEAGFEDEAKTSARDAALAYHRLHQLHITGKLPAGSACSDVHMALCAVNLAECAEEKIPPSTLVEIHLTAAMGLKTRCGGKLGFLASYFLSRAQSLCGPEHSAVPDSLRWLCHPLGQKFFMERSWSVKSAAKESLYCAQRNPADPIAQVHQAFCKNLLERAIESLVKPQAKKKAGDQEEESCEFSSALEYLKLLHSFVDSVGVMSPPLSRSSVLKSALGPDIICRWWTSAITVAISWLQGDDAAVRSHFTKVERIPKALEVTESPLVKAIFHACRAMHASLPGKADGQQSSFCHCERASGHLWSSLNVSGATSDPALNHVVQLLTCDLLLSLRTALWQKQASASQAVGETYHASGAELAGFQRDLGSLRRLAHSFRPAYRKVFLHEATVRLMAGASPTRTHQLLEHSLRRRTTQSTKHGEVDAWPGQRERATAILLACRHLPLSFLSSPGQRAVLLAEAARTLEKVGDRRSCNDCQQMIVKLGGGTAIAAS
The settings on record: CHO-K1; 1 to 20 uM.

Molecules are shown by their SMILES. In brackets after ≈: the same amount, converted by molar mass. Activity calls are given as the source filed them. No cut-off for these calls is given here.

Turning to `CCCc1cc(-c2nc(-c3ccc(NS(C)(=O)=O)cc3)cs2)ccn1`, the solubility was over 225 µM in data set [1] and 33 µM (≈ 12.3 µg/mL) in data set [2]. For the same compound, in data set [3], the t1/2 was determined as 44.4 min. In addition, the Stability result in data set [4] is “Stable”. In addition, the Papp in data set [5] stood at 14.98 ×10⁻⁶ cm/s. Also, the Activity in data set [6] was 97.35%. Moreover, the inhibition entry in data set [7] is “inactive”.

As to `CCCc1cc(-c2nc(-c3ccc(NC(C)C)cc3)cs2)ccn1`, the values for the solubility in data set [1] and in data set [2] were over 225 µM and 3 µM (≈ 1.01 µg/mL), respectively. This compound came in with a t1/2 in data set [3] of 22.4 min. Moreover, in data set [4], the Stability result is recorded as “Stable”. Besides, the Papp in data set [5] amounted to 1.059 ×10⁻⁶ cm/s. For the same compound, the Activity in data set [6] stood at 93.95%.

`CCCc1cc(-c2nc(-c3ccc(C)cc3)cs2)ccn1` [FATOSTATIN]: the solubility in data set [1] was determined as 80 µM (≈ 23.6 µg/mL); in data set [2], 2 µM (≈ 0.589 µg/mL). Moreover, the t1/2 in data set [3] is 10.1 min. The Stability entry in data set [4] was “Stable”. Besides, the Papp in data set [5] turned out to be 0.7555 ×10⁻⁶ cm/s. Further, the Activity in data set [6] turned out to be 94%.

In the case of `CC(=O)CC(c1ccccc1)c1c(O)c2ccccc2oc1=O` (stereo not given) [WARFARIN], in data set [6], the Activity is 0%.
